{"data": "Assay results from different studies", "cell line": "MCF7", "read-out": "cell growth or viability"}
{"SMILES": "O=c1ccc2ccc3occc3c2o1", "test": "WST-1", "setting": "48 h", "IC50": "7 µM"}
{"SMILES": "COCO[C@@H]1[C@H]2OC(C)(C)O[C@H]2[C@H](O[C@H]2C[C@H]3OC(C)(C)OC[C@]34[C@@H]3[C@@H](CC[C@]4(O)C2)[C@@]2(O)CC[C@H](CO)[C@@]2(C)C[C@H]3OCOC)O[C@H]1C", "test": "resazurin", "setting": "72 h", "IC50": "> 100 µM"}
{"SMILES": "O=C(Oc1ccc(Br)cc1)[c-]1cccc1.[Fe+2].c1cc[cH-]c1", "test": "MTT", "setting": "72 h", "IC50": "9.2 µM"}
{"SMILES": "COc1c2c(cc3c1OCO3)[C@]13C=C[C@H](OC)C[C@@H]1[N@](C2)C[C@H]3OC(=O)c1ccco1", "test": "WST-1", "IC50": "> 10 µM"}
{"SMILES": "c1ccc2c(c1)CCc1c-2[nH]c2ccccc12", "test": "MTT", "setting": "72 h", "IC50": "> 75 µM"}
{"SMILES": "COc1ccc(/C=C\\c2cc(OC)c(OC)c(OC)c2)cc1", "test": "SRB", "setting": "48 h", "IC50": "0.0048 µM"}
{"SMILES": "COC(C(=O)N1C(=O)SCC1C1(OC)CC2CC(CCC(C)C=CC=CCCC(C)=CC(=O)O2)O1)c1ccccc1 (centres unmarked)", "test": "MTT", "setting": "72 h", "IC50": "15.4 µM"}
{"SMILES": "COc1cc2c3c(n(CCCN4CCOCC4)c(=O)c2cc1OC)-c1cc2c(cc1C3=O)OCO2", "setting": "72 h", "IC50": "0.288 µg/mL"}
{"SMILES": "CO[C@]1([C@@H]2CSC(=O)N2Cc2ccccc2)C[C@H]2C[C@@H](CC[C@H](C)/C=C\\C=C\\CC/C(C)=C\\C(=O)O2)O1", "test": "MTT", "setting": "72 h", "IC50": "0.78 µM"}
{"SMILES": "[Cl-].[Cl-].[Co+2]", "test": "MTT", "setting": "48 h", "IC50": "> 150 µM"}
{"SMILES": "COc1c2c(cc3c1OCO3)[C@]13C=C[C@H](OC)C[C@@H]1[N@](C2)C[C@H]3OC(=O)c1ccc2ccccc2c1", "test": "WST-1", "IC50": "> 10 µM"}
{"SMILES": "COC1(C2CSC(=O)N2)CC2CC(CCC(C)C=CC=CCCC(C)=CC(=O)O2)O1 (centres unmarked)", "test": "MTT", "setting": "72 h", "IC50": "10.2 µM"}
{"SMILES": "CCC1(c2ccc(N)cc2)CCC(=O)NC1=O (centres unmarked)", "test": "CCK-8", "setting": "48 h", "IC50": "> 50 µM"}
{"SMILES": "C/C1=C/C(=O)O[C@@H]2C[C@@H](CC[C@H](C)/C=C\\C=C\\CC1)O[C@@](OCCc1ccccc1)([C@@H]1CSC(=O)N1)C2", "test": "MTT", "setting": "72 h", "IC50": "0.1 µM"}
{"SMILES": "O=C(Oc1ccc(I)cc1)[c-]1cccc1.[Fe+2].c1cc[cH-]c1", "test": "MTT", "setting": "72 h", "IC50": "256 µM"}
{"SMILES": "N.N.[Cl][Pt][Cl]", "test": "MTT", "IC50": "10 µM"}
{"SMILES": "CCN1C(=O)SC[C@H]1[C@@]1(O)C[C@H]2C[C@@H](CC[C@H](C)/C=C\\C=C\\CC/C(C)=C\\C(=O)O2)O1", "test": "MTT", "setting": "72 h", "IC50": "0.95 µM"}
{"SMILES": "O=c1ccc2cc3ccoc3cc2o1", "test": "WST-1", "setting": "48 h", "IC50": "32.4 µM"}
{"SMILES": "CO[C@]1([C@@H]2CSC(=O)N2C(=O)c2ccccc2)C[C@H]2C[C@@H](CC[C@H](C)/C=C\\C=C\\CC/C(C)=C\\C(=O)O2)O1", "test": "MTT", "setting": "72 h", "IC50": "0.55 µM"}
{"SMILES": "O=C1[O][Pt]2([NH][C@@H]3CCCC[C@H]3[NH]2)[O]C1=O", "test": "MTT", "setting": "96 h", "IC50": "2.6 µM"}
